This passage reports Activity, GI50 and MRT last results from ChEMBL document CHEMBL4229344 (Eur J Med Chem, 2018).

SMILES strings stand for the structures. The source made the active and inactive calls. No cut-off for these calls is given here.

In data set [1] the target is LIM domain kinase 2 (Homo sapiens) (UniProt P53671). In words: Binding affinity to wild-type human full length LIMK2 (M1 to P638 residues) expressed in bacterial expression system assessed as residual binding level at 1 uM by Kinomescan method relative to control. In outline: (§1)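 Single-concentration (1 μM) competition-binding screen run by KINOMEscan against a panel of 468 purified kinases and mutants. The read-out is the relative binding activity of the test compound to each kinase.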

Data set [2] deals with Phosphatidylinositol 4-phosphate 3-kinase C2 domain-containing subunit beta (Homo sapiens) (UniProt O00750). In words: Binding affinity to wild-type human partial length PIK3C2B (M1 to L1634 residues) expressed in mammalian expression system assessed as residual binding level at 1 uM by Kinomescan method relative to control.
Phosphatidylinositol 4-phosphate 3-kinase C2 domain-containing subunit beta (Homo sapiens), sequence (O00750 whole entry, the tested form may be a part): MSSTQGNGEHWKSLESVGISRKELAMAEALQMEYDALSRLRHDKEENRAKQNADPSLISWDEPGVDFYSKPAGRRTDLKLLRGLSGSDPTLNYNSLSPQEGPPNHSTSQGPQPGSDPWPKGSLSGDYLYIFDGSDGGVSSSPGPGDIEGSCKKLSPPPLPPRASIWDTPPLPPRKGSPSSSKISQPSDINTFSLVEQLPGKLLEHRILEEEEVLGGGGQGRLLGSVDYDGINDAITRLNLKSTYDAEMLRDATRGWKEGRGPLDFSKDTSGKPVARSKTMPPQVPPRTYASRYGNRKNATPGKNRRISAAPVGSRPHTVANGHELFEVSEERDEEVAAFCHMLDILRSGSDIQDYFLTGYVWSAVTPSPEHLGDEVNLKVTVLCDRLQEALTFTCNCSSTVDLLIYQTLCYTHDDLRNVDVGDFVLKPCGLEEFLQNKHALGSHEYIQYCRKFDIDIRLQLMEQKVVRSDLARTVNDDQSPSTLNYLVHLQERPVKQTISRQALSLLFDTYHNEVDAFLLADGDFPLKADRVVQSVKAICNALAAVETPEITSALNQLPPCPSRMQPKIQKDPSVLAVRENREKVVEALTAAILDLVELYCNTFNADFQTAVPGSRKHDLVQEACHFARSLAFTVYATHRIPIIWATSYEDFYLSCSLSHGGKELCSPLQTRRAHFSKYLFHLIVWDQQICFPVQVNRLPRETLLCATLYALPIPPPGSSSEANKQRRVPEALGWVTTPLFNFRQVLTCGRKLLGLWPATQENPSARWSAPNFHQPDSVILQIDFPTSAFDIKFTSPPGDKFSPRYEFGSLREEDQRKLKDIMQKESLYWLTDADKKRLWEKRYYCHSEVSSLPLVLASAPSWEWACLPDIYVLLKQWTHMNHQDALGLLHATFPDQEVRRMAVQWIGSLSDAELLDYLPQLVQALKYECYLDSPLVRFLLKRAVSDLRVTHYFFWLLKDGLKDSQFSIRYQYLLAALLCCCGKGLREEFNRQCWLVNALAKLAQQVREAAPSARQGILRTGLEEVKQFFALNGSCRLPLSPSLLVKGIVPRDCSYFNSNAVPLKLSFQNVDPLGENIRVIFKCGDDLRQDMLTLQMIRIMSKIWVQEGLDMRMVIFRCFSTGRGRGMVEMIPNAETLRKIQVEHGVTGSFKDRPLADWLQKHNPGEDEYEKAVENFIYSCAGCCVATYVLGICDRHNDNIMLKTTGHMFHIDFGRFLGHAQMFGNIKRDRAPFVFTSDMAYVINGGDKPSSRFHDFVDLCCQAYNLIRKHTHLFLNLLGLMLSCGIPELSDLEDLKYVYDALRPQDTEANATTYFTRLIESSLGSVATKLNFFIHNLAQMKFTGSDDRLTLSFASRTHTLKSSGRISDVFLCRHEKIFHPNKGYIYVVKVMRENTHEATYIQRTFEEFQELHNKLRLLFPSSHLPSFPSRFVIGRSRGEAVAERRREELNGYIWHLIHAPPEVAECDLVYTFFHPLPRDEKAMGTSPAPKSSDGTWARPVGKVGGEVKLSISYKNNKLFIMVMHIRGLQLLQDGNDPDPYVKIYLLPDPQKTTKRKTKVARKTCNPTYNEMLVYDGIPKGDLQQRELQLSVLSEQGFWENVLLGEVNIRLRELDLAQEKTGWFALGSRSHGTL
In data set [3] the target is Phosphatidylinositol 3-kinase catalytic subunit type 3 (Homo sapiens) (UniProt Q8NEB9). In words: Binding affinity to wild-type human partial length VPS34 (S282 to H879 residues) expressed in mammalian expression system assessed as residual binding level at 1 uM by Kinomescan method relative to control.
Data set [4] has as its target Death-associated protein kinase 3 (Homo sapiens) (UniProt O43293). Kind of data set: Binding affinity to wild-type human partial length DAPK3 (M1 to A277 residues) expressed in bacterial expression system assessed as residual binding level at 1 uM by Kinomescan method relative to control.
Data set [5] concerns Epidermal growth factor receptor (Homo sapiens), P00533 [G719C]. In words: Binding affinity to human partial length EGFR G719C mutant (R669 to V1011 residues) expressed in bacterial expression system assessed as residual binding level at 1 uM by Kinomescan method relative to control. Put shortly:
(§2)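 Kinome-wide single-concentration binding screen (KINOMEscan) at 1 μM against a panel of 468 purified kinases and mutants. Read-out is relative binding of each kinase compared with control. Selectivity across the panel was summarised as an S(10) score.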

For data set [6], the system named is NCI-H1703. Kind of data set: Antiproliferative activity against human NCI-H1703 cells after 72 hrs by CellTiter-Glo or CCK-8 assay. Format: functional. As to conditions: NCI-H1703, 72 h. Put shortly:
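Cells in RPMI 1640 with 10% FBS at 37 °C, 5% CO2, seeded at 1–3 × 10^4 cells/mL with serial compound dilutions for 72 h. Viability read by CellTiter-Glo luminescence or CCK-8 absorbance (450/655 nm), normalized to DMSO control.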

Data set [7] concerns NCI-H1703. In words: Induction of apoptosis in human NCI-H1703 cells assessed as cleaved caspase3 expression level at 0.3 to 10 uM after 72 hrs by Western blot analysis. In kind it is functional, cell-based. In outline: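 Cells exposed to compound or DMSO for the stated periods, then lysed and immunoblotted for PARP and caspase-3 cleavage, with β-actin as loading control. NCI-H1703 stimulation used PDGF AA at 100 ng/mL.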
For orientation: A western blot detects proteins with antibodies after separation by electrophoresis.

The target of data set [8] is Ribosomal protein S6 kinase alpha-5 (Homo sapiens) (UniProt O75582). Kind of data set: Binding affinity to wild-type human partial length N-terminal RPS6KA5 kinase domain 1 expressed in bacterial expression system assessed as residual binding level at 1 uM by Kinomescan method relative to control.
Data set [9] has as its target Serine/threonine-protein kinase VRK2 (Homo sapiens) (UniProt Q86Y07). Kind of data set: Binding affinity to wild-type human partial length VRK2 (M1 to T336 residues) expressed in mammalian expression system assessed as residual binding level at 1 uM by Kinomescan method relative to control.
In data set [10] the test system is Proto-oncogene tyrosine-protein kinase receptor Ret (Homo sapiens), P07949 [V804L]. Kind of data set: Binding affinity to human partial length RET V804L mutant (E713 to D1014 residues) expressed in bacterial expression system assessed as residual binding level at 1 uM by Kinomescan method relative to control. Put shortly: as §2
In data set [11] the target is Ephrin type-A receptor 3 (Homo sapiens) (UniProt P29320). Kind of data set: Binding affinity to wild-type human partial length EPHA3 (D604 to K889 residues) expressed in bacterial expression system assessed as residual binding level at 1 uM by Kinomescan method relative to control. In outline: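 Kinome-wide competition binding screen against a panel of 468 purified kinases/mutants, with the test compound at a single concentration of 1 μM. Read-out is the relative binding activity of each kinase in the presence of compound.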

Data set [12] concerns the target Aurora kinase C (Homo sapiens) (UniProt Q9UQB9). In words: Binding affinity to wild-type human full length AURKC (M1 to S275 residues) expressed in bacterial expression system assessed as residual binding level at 1 uM by Kinomescan method relative to control. In outline: as §1
Data set [13] concerns the target Ribosomal protein S6 kinase alpha-6 (Homo sapiens) (UniProt Q9UK32). Kind of data set: Binding affinity to wild-type human partial length N-terminal RSK4 kinase domain 1 (M1 to E397 residues) expressed in mammalian expression system assessed as residual binding level at 1 uM by Kinomescan method relative to control.
The target in data set [14] is Serine/threonine-protein kinase PAK 4 (Homo sapiens) (UniProt O96013). In words: Binding affinity to wild-type human partial length PAK4 (Q144 to R438 residues) expressed in bacterial expression system assessed as residual binding level at 1 uM by Kinomescan method relative to control.
The target in data set [15] is Phosphatidylinositol 4,5-bisphosphate 3-kinase catalytic subunit gamma isoform (Homo sapiens) (UniProt P48736). In words: Binding affinity to wild-type human partial length PIK3CG (S144 to A1102 residues) expressed in mammalian expression system assessed as residual binding level at 1 uM by Kinomescan method relative to control.
Phosphatidylinositol 4,5-bisphosphate 3-kinase catalytic subunit gamma isoform (Homo sapiens), sequence (P48736 whole entry, looked up, the tested form may be a part, canonical isoform): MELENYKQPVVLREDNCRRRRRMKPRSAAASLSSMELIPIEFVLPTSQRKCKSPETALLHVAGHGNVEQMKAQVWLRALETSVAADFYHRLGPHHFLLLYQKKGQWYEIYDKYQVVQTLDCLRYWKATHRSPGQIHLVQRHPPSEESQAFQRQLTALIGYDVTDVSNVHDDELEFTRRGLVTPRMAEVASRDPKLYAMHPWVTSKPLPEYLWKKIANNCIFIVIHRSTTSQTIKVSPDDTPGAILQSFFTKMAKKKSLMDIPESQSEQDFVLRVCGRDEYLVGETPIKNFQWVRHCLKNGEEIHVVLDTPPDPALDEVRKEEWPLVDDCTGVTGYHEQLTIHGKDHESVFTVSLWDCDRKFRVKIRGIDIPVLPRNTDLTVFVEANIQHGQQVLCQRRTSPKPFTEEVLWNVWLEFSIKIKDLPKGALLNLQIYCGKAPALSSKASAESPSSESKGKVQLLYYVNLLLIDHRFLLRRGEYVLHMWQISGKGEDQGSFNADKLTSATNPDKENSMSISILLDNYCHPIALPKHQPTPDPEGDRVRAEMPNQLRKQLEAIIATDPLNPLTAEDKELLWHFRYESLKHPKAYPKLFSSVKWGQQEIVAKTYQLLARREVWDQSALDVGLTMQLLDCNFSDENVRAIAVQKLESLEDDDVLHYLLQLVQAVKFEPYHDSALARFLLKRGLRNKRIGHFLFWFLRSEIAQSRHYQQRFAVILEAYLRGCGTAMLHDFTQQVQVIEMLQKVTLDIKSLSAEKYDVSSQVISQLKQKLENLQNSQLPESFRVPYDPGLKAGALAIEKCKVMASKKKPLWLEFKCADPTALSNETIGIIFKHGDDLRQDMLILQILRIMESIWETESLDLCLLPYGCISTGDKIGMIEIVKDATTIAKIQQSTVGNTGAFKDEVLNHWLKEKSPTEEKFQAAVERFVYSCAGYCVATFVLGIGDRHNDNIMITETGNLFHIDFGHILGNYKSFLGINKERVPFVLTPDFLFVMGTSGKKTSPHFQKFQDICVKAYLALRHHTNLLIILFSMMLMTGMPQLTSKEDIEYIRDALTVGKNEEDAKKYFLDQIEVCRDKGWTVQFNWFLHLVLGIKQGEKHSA
In data set [16] the target is Serine/threonine-protein kinase/endoribonuclease IRE1 (Homo sapiens) (UniProt O75460). Kind of data set: Binding affinity to wild-type human partial length ERN1 (S551 to E852 residues) expressed in mammalian expression system assessed as residual binding level at 1 uM by Kinomescan method relative to control.
The target in data set [17] is MAP/microtubule affinity-regulating kinase 3 (Homo sapiens) (UniProt P27448). Kind of data set: Binding affinity to wild-type human full length MARK3 (M1 to L729 residues) expressed in bacterial expression system assessed as residual binding level at 1 uM by Kinomescan method relative to control. In outline: (§3)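 KINOMEscan competition binding against 468 purified kinases/mutants, test compound at 1 µM; residual binding relative to control.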
MAP/microtubule affinity-regulating kinase 3 (Homo sapiens), sequence (P27448 whole entry, looked up, the tested form may be a part): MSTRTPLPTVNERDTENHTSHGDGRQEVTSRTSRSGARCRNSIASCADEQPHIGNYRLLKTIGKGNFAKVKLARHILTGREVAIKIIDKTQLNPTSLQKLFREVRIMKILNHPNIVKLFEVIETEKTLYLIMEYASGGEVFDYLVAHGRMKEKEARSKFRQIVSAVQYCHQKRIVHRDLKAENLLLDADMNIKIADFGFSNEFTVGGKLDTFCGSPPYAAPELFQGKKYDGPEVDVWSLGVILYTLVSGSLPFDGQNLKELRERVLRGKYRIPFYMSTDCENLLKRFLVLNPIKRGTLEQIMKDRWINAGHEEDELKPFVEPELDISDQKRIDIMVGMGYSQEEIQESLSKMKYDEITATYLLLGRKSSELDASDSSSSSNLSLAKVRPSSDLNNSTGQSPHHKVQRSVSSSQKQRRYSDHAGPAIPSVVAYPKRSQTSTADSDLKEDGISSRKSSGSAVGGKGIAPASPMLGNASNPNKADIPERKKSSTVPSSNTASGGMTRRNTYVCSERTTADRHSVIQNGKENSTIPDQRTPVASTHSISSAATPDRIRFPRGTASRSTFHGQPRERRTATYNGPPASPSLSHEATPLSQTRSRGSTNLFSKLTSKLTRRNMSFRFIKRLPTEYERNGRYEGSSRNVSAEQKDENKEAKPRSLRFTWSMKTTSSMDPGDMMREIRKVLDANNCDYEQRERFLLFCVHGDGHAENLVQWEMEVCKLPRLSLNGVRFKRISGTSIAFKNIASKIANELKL

A short description of data set [18]: MRT (0 to t) in Sprague-Dawley rat at 1 mg/kg, iv. Format: ADME, organism-based. As to conditions: in vivo.
Data set [19] deals with Tyrosine-protein kinase ABL1 (Homo sapiens), P00519 [F317I]. In words: Binding affinity to human non-phosphorylated ABL1 F317I mutant (S229 to K512 residues) expressed in mammalian expression system assessed as residual binding level at 1 uM by Kinomescan method relative to control. Put shortly:
as §2

The target in data set [20] is Dual specificity protein kinase CLK1 (Homo sapiens) (UniProt P49759). In words: Binding affinity to wild-type human full length CLK1 (M1 to I484 residues) expressed in bacterial expression system assessed as residual binding level at 1 uM by Kinomescan method relative to control. In outline: as §3
Dual specificity protein kinase CLK1 (Homo sapiens), sequence (P49759 whole entry, looked up, the tested form may be a part): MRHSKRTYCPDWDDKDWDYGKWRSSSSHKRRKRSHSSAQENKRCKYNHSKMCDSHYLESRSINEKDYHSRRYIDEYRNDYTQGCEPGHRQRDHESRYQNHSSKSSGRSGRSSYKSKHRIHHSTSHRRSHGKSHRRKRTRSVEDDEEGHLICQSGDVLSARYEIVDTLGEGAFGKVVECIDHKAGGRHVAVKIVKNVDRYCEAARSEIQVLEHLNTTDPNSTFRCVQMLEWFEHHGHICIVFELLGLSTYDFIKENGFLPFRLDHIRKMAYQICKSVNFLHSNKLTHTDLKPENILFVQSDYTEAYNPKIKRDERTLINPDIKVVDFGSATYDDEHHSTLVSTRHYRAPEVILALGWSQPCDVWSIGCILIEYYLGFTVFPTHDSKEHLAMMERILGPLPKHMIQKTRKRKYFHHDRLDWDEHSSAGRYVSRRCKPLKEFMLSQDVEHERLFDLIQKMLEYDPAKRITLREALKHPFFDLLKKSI
Data set [21] has as its target Activated CDC42 kinase 1 (Homo sapiens) (UniProt Q07912). In words: Binding affinity to wild-type human partial length TNK2 (S159 to D474 residues) expressed in bacterial expression system assessed as residual binding level at 1 uM by Kinomescan method relative to control.

Aurora kinase C (Homo sapiens), sequence (Q9UQB9 whole entry, the tested form may be a part): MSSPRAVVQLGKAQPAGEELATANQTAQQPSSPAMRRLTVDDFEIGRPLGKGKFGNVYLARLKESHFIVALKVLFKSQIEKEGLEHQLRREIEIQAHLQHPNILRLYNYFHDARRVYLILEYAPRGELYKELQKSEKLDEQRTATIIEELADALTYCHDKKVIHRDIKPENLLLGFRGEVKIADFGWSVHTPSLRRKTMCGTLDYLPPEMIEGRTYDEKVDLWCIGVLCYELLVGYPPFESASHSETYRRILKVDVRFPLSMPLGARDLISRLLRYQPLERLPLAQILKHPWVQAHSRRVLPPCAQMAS
Ribosomal protein S6 kinase alpha-6 (Homo sapiens), sequence (Q9UK32 whole entry, the tested form may be a part): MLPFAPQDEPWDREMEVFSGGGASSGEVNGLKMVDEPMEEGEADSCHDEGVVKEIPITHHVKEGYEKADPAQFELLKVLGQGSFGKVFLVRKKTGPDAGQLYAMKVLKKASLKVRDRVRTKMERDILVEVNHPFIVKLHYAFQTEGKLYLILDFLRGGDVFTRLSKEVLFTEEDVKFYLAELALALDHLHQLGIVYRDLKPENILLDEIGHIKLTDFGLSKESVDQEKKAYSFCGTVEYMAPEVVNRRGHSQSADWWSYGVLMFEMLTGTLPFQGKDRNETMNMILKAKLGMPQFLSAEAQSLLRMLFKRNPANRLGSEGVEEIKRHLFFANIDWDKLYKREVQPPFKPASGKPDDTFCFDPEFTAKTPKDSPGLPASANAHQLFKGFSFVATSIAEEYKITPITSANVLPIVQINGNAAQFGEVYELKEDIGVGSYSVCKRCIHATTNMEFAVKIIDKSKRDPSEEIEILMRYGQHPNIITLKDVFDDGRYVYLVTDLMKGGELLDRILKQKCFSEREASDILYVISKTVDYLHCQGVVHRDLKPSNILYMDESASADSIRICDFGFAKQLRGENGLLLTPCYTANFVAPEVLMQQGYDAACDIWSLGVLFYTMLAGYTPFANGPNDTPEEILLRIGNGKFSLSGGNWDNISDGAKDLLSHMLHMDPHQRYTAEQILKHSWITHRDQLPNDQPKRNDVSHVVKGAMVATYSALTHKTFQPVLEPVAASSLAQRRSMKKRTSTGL

Take `Cc1ccc(NC(=O)c2ccc(CN(CCN(C)C)C(=O)c3cccnc3)cc2)cc1Nc1nccc(-c2cccnc2)n1`: the Activity came to 100% in data set [1]; 97% in [2]; 100% in [3]; 93% in data set [4]; 88% in data set [5]; 86% in [8]. In addition, the Activity came to 100% in [9]; 97% in [10]; 89% in data set [11]; 97% in [12]; 100% in data set [13]; 98% in data set [14]. For the same compound, the Activity in data set [15] stood at 99%; in [16], 96%; in data set [17], 80%; in data set [19], 94%; in data set [20] it was 87%; in data set [21] it was 88%. Besides, the 50% growth inhibitory concentration (GI50) (in general, the concentration that inhibits growth by half) in data set [6] was found to be 5.37 µM. In data set [7], the result was inactive. For the same compound, in data set [18], the mean residence time MRT last (in general, the average time that molecules of a dose stay in the body) amounted to 53.5 min.
